Experimental data as given in ChEMBL document CHEMBL4715736, “Identification of anticancer agents based on the thieno[2,3-b]pyridine and 1H-pyrazole molecular scaffolds” (2016).

tested on: SNB-19; assay: Growth inhibition of human SNB-19 cells assessed as cell growth at 10 uM incubated for 48 hrs by sulforhodamine B assay relative to control; format: functional; details: read-out: Activity
Outline: (§1)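 Run by the NCI Developmental Therapeutics Program as part of its 60-line human tumour panel. Each compound tested at a single 10 µM dose. Growth expressed as % relative to untreated control cells (100%).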

Compound	growth at 10 µM [%]
CCOc1ccc(-c2cc(N)n(S(=O)(=O)c3ccc(OC)cc3)n2)cc1	96.3

tested on: OVCAR-8; assay: Growth inhibition of human OVCAR-8 cells assessed as cell growth at 10 uM incubated for 48 hrs by sulforhodamine B assay relative to control; format: functional; details: read-out: Activity; outline: as §1

Compound	growth at 10 µM [%]
CCOc1ccc(-c2cc(N)n(S(=O)(=O)c3ccc(OC)cc3)n2)cc1	96.6

tested on: OVCAR-4; assay: Growth inhibition of human OVCAR-4 cells assessed as cell growth at 10 uM incubated for 48 hrs by sulforhodamine B assay relative to control; format: functional; details: read-out: Activity; outline: as §1

Compound	growth at 10 µM [%]
CCOc1ccc(-c2cc(N)n(S(=O)(=O)c3ccc(OC)cc3)n2)cc1	103

tested on: SF-268; assay: Growth inhibition of human SF-268 cells assessed as cell growth at 10 uM incubated for 48 hrs by sulforhodamine B assay relative to control; format: functional; details: read-out: Activity; outline: as §1

Compound	growth at 10 µM [%]
CCOc1ccc(-c2cc(N)n(S(=O)(=O)c3ccc(OC)cc3)n2)cc1	109

tested on: T47D; assay: Growth inhibition of human T47D cells assessed as cell growth at 10 uM incubated for 48 hrs by sulforhodamine B assay relative to control; format: functional; details: read-out: Activity; outline: as §1

Compound	growth at 10 µM [%]
CCOc1ccc(-c2cc(N)n(S(=O)(=O)c3ccc(OC)cc3)n2)cc1	96.4

tested on: DU-145; assay: Growth inhibition of human DU-145 cells assessed as cell growth at 10 uM incubated for 48 hrs by sulforhodamine B assay relative to control; format: functional; details: read-out: Activity
Outline: (§2)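 NCI Developmental Therapeutics Program NCI60 panel. Compounds that were active in the 10 µM one-dose screen went on to dose–response testing. Growth at each concentration is expressed relative to untreated control (100%). GI50 (concentration giving 50% of maximal inhibition of proliferation) and TGI (concentration giving total growth inhibition) were derived from the curves.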

Compound	growth at 10 µM [%]
CCOc1ccc(-c2cc(N)n(S(=O)(=O)c3ccc(OC)cc3)n2)cc1	110

tested on: COLO 205; assay: Growth inhibition of human COLO 205 cells assessed as cell growth at 10 uM incubated for 48 hrs by sulforhodamine B assay relative to control; format: functional; details: read-out: Activity; outline: as §2

Compound	growth at 10 µM [%]
CCOc1ccc(-c2cc(N)n(S(=O)(=O)c3ccc(OC)cc3)n2)cc1	116

tested on: LOX IMVI; assay: Growth inhibition of human LOX IMVI cells assessed as cell growth at 10 uM incubated for 48 hrs by sulforhodamine B assay relative to control; format: functional; details: read-out: Activity
Outline: (§3)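 Submitted to the NCI Developmental Therapeutics Program for the NCI60 human tumour cell line panel. First screen at a single 10 µM concentration. Read-out is growth relative to untreated control cells set at 100%.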

Compound	growth at 10 µM [%]
CCOc1ccc(-c2cc(N)n(S(=O)(=O)c3ccc(OC)cc3)n2)cc1	105

tested on: TK-10; assay: Growth inhibition of human TK-10 cells assessed as cell growth at 10 uM incubated for 48 hrs by sulforhodamine B assay relative to control; format: functional; details: read-out: Activity; outline: as §1

Compound	growth at 10 µM [%]
CCOc1ccc(-c2cc(N)n(S(=O)(=O)c3ccc(OC)cc3)n2)cc1	130

tested on: SK-OV-3; assay: Growth inhibition of human SK-OV-3 cells assessed as cell growth at 10 uM incubated for 48 hrs by sulforhodamine B assay relative to control; format: functional; details: read-out: Activity; outline: as §1

Compound	growth at 10 µM [%]
CCOc1ccc(-c2cc(N)n(S(=O)(=O)c3ccc(OC)cc3)n2)cc1	114

tested on: HT-29; assay: Growth inhibition of human HT-29 cells assessed as cell growth at 10 uM incubated for 48 hrs by sulforhodamine B assay relative to control; format: functional; details: read-out: Activity; outline: as §3

Compound	growth at 10 µM [%]
CCOc1ccc(-c2cc(N)n(S(=O)(=O)c3ccc(OC)cc3)n2)cc1	105

tested on: SW-620; assay: Growth inhibition of human SW-620 cells assessed as cell growth at 10 uM incubated for 48 hrs by sulforhodamine B assay relative to control; format: functional; details: read-out: Activity; outline: as §1

Compound	growth at 10 µM [%]
CCOc1ccc(-c2cc(N)n(S(=O)(=O)c3ccc(OC)cc3)n2)cc1	110

tested on: MDA-MB-231; assay: Growth inhibition of human MDA-MB-231 cells assessed as cell growth at 10 uM incubated for 48 hrs by sulforhodamine B assay relative to control; format: functional; details: read-out: Activity; outline: as §3

Compound	growth at 10 µM [%]
CCOc1ccc(-c2cc(N)n(S(=O)(=O)c3ccc(OC)cc3)n2)cc1	92.4

tested on: HCC 2998; assay: Growth inhibition of human HCC 2998 cells assessed as cell growth at 10 uM incubated for 48 hrs by sulforhodamine B assay relative to control; format: functional; details: read-out: Activity; outline: as §2

Compound	growth at 10 µM [%]
CCOc1ccc(-c2cc(N)n(S(=O)(=O)c3ccc(OC)cc3)n2)cc1	112

tested on: 786-0; assay: Growth inhibition of human 786-0 cells assessed as cell growth at 10 uM incubated for 48 hrs by sulforhodamine B assay relative to control; format: functional; details: read-out: Activity; outline: as §2

Compound	growth at 10 µM [%]
CCOc1ccc(-c2cc(N)n(S(=O)(=O)c3ccc(OC)cc3)n2)cc1	108

tested on: MCF7; assay: Growth inhibition of human MCF7 cells assessed as cell growth at 10 uM incubated for 48 hrs by sulforhodamine B assay relative to control; format: functional; details: read-out: Activity; outline: as §3

Compound	growth at 10 µM [%]
CCOc1ccc(-c2cc(N)n(S(=O)(=O)c3ccc(OC)cc3)n2)cc1	88.2

tested on: RPMI-8226; assay: Growth inhibition of human RPMI-8226 cells assessed as cell growth at 10 uM incubated for 48 hrs by sulforhodamine B assay relative to control; format: functional; details: read-out: Activity; outline: as §1

Compound	growth at 10 µM [%]
CCOc1ccc(-c2cc(N)n(S(=O)(=O)c3ccc(OC)cc3)n2)cc1	94.1

tested on: SK-MEL-2; assay: Growth inhibition of human SK-MEL-2 cells assessed as cell growth at 10 uM incubated for 48 hrs by sulforhodamine B assay relative to control; format: functional; details: read-out: Activity; outline: as §1

Compound	growth at 10 µM [%]
CCOc1ccc(-c2cc(N)n(S(=O)(=O)c3ccc(OC)cc3)n2)cc1	110

tested on: NCI-H522; assay: Growth inhibition of human NCI-H522 cells assessed as cell growth at 10 uM incubated for 48 hrs by sulforhodamine B assay relative to control; format: functional; details: read-out: Activity; outline: as §3

Compound	growth at 10 µM [%]
CCOc1ccc(-c2cc(N)n(S(=O)(=O)c3ccc(OC)cc3)n2)cc1	101

tested on: BT-549; assay: Growth inhibition of human BT-549 cells assessed as cell growth at 10 uM incubated for 48 hrs by sulforhodamine B assay relative to control; format: functional; details: read-out: Activity
Outline: (§4)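 NCI Developmental Therapeutics Program NCI60 human tumour cell line panel, one-dose primary screen with every compound at 10 µM. Growth is expressed as % of untreated control cells (100%).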

Compound	growth at 10 µM [%]
CCOc1ccc(-c2cc(N)n(S(=O)(=O)c3ccc(OC)cc3)n2)cc1	111

tested on: NCI-H23; assay: Growth inhibition of human NCI-H23 cells assessed as cell growth at 10 uM incubated for 48 hrs by sulforhodamine B assay relative to control; format: functional; details: read-out: Activity; outline: as §3

Compound	growth at 10 µM [%]
CCOc1ccc(-c2cc(N)n(S(=O)(=O)c3ccc(OC)cc3)n2)cc1	115

tested on: K562; assay: Growth inhibition of human K562 cells assessed as cell growth at 10 uM incubated for 48 hrs by sulforhodamine B assay relative to control; format: functional; details: read-out: Activity; outline: as §3

Compound	growth at 10 µM [%]
CCOc1ccc(-c2cc(N)n(S(=O)(=O)c3ccc(OC)cc3)n2)cc1	105

tested on: ACHN; assay: Growth inhibition of human ACHN cells assessed as cell growth at 10 uM incubated for 48 hrs by sulforhodamine B assay relative to control; format: functional; details: read-out: Activity; outline: as §4

Compound	growth at 10 µM [%]
CCOc1ccc(-c2cc(N)n(S(=O)(=O)c3ccc(OC)cc3)n2)cc1	102

tested on: SR; assay: Growth inhibition of human SR cells assessed as cell growth at 10 uM incubated for 48 hrs by sulforhodamine B assay relative to control; format: functional; details: read-out: Activity; outline: as §1

Compound	growth at 10 µM [%]
CCOc1ccc(-c2cc(N)n(S(=O)(=O)c3ccc(OC)cc3)n2)cc1	116
